# SF-1 act – activates the human nuclear receptor SF-1 | activation, % at 10 µM | AID 522 | CHO-K1 Gal4-SF-1 LBD luciferase reporter; % increase over DMSO SF-1-specific signal | actives 1.9% (n = 65,000) | Q13285;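 active = activation above the mean activation of all tested compounds plus 3 SD, cut at about 50% in these data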
# Target sequence (Q13285 whole entry, looked up, the tested form may be a part): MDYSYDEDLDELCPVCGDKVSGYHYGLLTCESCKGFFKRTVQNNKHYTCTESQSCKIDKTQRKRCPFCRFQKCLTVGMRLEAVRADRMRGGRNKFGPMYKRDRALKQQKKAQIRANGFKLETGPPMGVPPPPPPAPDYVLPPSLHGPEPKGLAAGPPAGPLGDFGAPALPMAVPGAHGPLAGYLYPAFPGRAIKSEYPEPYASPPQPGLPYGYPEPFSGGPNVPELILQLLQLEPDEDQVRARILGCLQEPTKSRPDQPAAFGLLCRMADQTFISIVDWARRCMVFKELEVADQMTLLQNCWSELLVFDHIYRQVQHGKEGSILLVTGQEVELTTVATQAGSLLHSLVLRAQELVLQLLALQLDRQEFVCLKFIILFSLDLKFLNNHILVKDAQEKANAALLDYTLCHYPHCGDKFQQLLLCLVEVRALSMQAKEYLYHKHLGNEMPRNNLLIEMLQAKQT
#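 Test system: CHO-K1 cells with Gal4–hSF-1 LBD chimera plus Gal4-driven luciferase; Input: 4,000 cells/well; Compound: 10 µM only; Times: 20 h compound treatment, 37 °C; Measured by: steady-glow luciferase luminescence, read after 15 min reagent incubation; Measure: percent activation versus DMSO; Control set: DMSO and mock-transfected background; Replicates: one test per compound.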
# ROCK2 inh – inhibitors of human Rho kinase 2; inhibition, % at 6 µM; purified ROCK2, Kinase-Glo ATP depletion luminescence; O75116; AID 604; actives 0.35% (n = 60,000);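 active = inhibition above the screen-wide mean inhibition plus 3 SD, cut at about 18% in these data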;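 note: plate controls were DMSO wells for no effect and Y-27632 control wells after no-enzyme background subtraction for full effect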
# RORA act – activators of human nuclear receptor RORA | P35398 | CHO-K1 Gal4-RORA LBD luciferase reporter, luminescence; percent increase over mock-subtracted basal signal | activation, % at 10 µM | actives 1.5% (n = 65,000) | AID 560;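 active = activation above the mean of all tested compounds plus 3 SD, cut at about 49% in these data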;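 note: 0% = DMSO-treated RORA cells and 100% = added signal equal to DMSO minus mock-transfected cells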
# JNK3 inh – inhibitors of human JNK3 kinase; P53779; purified JNK3 kinase activity, HTS; inhibition, % at 8 µM; actives 0.61% (n = 60,000); AID 746; in the data active = inhibition above about 17%;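 note: 0% = DMSO and 100% = reference inhibitor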
# WNV NS2B-NS3 inh – inhibitors of West Nile virus NS2B-NS3 protease. P06935. WNV NS2B-NS3 protease, fluorogenic substrate Ex360/Em465; hits give low values. z-score (no concentration beside the values). actives 0.18% (n = 65,000). AID 577; in the data active = z-score below about -3
# PKA inh – blocks human protein kinase A activity; P17612; actives 0.1% (n = 65,000); PKA Kemptide phosphorylation, Kinase-Glo ATP luminescence; inhibition, % at 6 µM;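 active = inhibition above the screen-wide mean inhibition plus 3 SD, cut at about 21% in these data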
# Starred values were filed as active, the others as inactive; nt = no result given. This is a sample that favours compounds with a hit; in the whole collection about 3.4% have one here.
SMILES,SF-1 act,ROCK2 inh,RORA act,JNK3 inh,WNV NS2B-NS3 inh,PKA inh
Nn1c(SCC(=O)Nc2ccc(F)cc2F)nnc1-c1cccnc1,57*,1,4,4,1.3,0
CCn1c(C(=O)OC)cc2c1ccn2-c1ccc(F)cc1,53*,1,60*,2,0.15,3
CCOC(=O)N1CCN(S(=O)(=O)c2ccc(C(=O)Nc3sc4c(c3C#N)CCC4)cc2)CC1,74*,6,-3,4,0.24,8
O=C(OCCN1CCCCC1)c1cc2ccccc2o1,-13,nt,-6,nt,-0.38,-2
O=C(NCCN1CCOCC1)c1ccc2c(c1)ncn2C1CCCCC1,-3,7,-2,2,-0.65,10
CCC(C)NC(=O)c1c(C)cc(=O)oc1C (stereo not given),-4,nt,-4,nt,1.3,-3
Clc1ccc(CSc2nnc(-c3cccnc3)n2Cc2ccco2)c(Cl)c1,11,nt,10,nt,0.72,6
O=C(CSc1nc2ccccc2o1)Nc1nc2c(s1)CCCC2,12,2,1,-2,1.5,1
CCc1nnc(NC(=O)Nc2ccccc2OC)s1,13,2,-15,6,-0.08,1
CCOC(=O)Cn1nc(-c2ccc(Cl)cc2)cc1N,1,nt,16,nt,1.4,5
O=C(O)C1CCCCC1C(=O)N1CC=C(c2ccccc2)CC1 (stereo not given),10,7,-18,5,1.4,12
c1ccc2c(c1)oc1c(Nc3ccc4c(c3)OCO4)ncnc12,92*,3,83*,-1,-0.1,5
CCC(=O)Nc1cccc(NC(=O)c2ccc3c(c2)OCO3)c1,19,4,20,3,0.73,9
COc1ccc(C(=O)COC(=O)CCN=C2NS(=O)(=O)c3ccccc32)cc1OC,4,6,-4,-2,0.63,7
COC(=O)c1ccc(Cn2cnc3c(cnn3-c3ccc(Cl)cc3)c2=O)o1,-10,-3,2,1,0.95,-3
CC1CCN(S(=O)(=O)c2ccc(NC(=O)Cn3nnc(-c4ccccc4F)n3)cc2)CC1,11,-6,53*,9,0.01,-6
O=C(Nc1nc(-c2ccc3c(c2)OCO3)cs1)C1CC1,51*,-1,72*,7,-0.71,4
CCOC(=O)N1CCC(NC(=O)c2ccc3c(c2)sc2nc(-c4ccc(OC)cc4)cn23)CC1,39,5,23,9,0.11,4
O=C(NCc1nc2ccccc2[nH]1)c1cccs1,14,2,2,28*,-0.73,7
O=C1NC(c2cccs2)Nc2sc3c(c21)CCCC3 (stereo not given),70*,5,21,4,0.85,8
Cc1nc2ccccn2c1/C(O)=C1\C(=O)C(=O)N(CCCN(C)C)C1c1ccc(Cl)cc1 (stereo not given),6,1,-12,-3,-0.72,3
O=C(Nc1cnc2ccccc2c1)N1CCOCC1,33,-4,26,7,-0.77,-1
Cc1ccc(NC(=O)c2noc3c2CCCCC3)cc1,35,6,56*,3,0.94,10
CCN(CC)C(=O)CSc1ncnc2c(-c3cccs3)nsc12,68*,-3,12,1,1.2,-3
CC1CCCCC1NC(=O)CN1CCC(O)(c2ccc(F)cc2)CC1 (stereo not given),-4,-4,-17,1,0.29,-2
SMILES,SF-1 act,ROCK2 inh,RORA act,JNK3 inh,WNV NS2B-NS3 inh,PKA inh
Cc1cc(N)n2ncc(-c3cccc(Br)c3)c2n1,59*,3,44,0,1.9,5
O=C(Nc1ccc2c(c1)OCO2)c1c(F)cccc1F,58*,0,25,3,2.4,3
CCc1ccc(C(=O)NCc2cccs2)s1,70*,8,10,-5,0.68,13
O=C(Nc1nc(-c2nc3ccccc3s2)cs1)C1CC1,29,4,51*,7,0.2,3
CC(C)CNc1oc(-c2ccc(F)cc2)nc1C#N,-3,4,-4,5,0.71,5
CCN(CC)S(=O)(=O)c1ccc(Nc2nc3ccccc3n3nnnc23)cc1,49,5,70*,0,1.1,4
Cn1c(SCc2ccc(Br)cc2)nnc1-c1ccncc1,5,17,-11,-4,-0.31,25*
CCOc1cc(N2CCOCC2)c(OCC)cc1NC(=O)CCS(=O)(=O)c1ccc(Cl)cc1,-6,1,4,-3,-0.54,1
CCOn1c(=O)c(-c2cc3ccccc3o2)[n+]([O-])c2ccccc21,97*,8,60*,-1,-0.63,9
O=C(NCCn1ccc2ccccc21)c1ccc(S(=O)(=O)N2CCOCC2)cc1,-1,2,-2,-4,-0.62,8
Cc1ccc(C(=O)c2coc3ccc(O)c(CN4CCN(C)CC4)c23)cc1,-15,8,-1,3,-0.29,9
CC(=O)Nc1ccc(Nc2ncnc3c2cnn3-c2cccc(C)c2)cc1,24,6,66*,10,-1.4,9
O=C(C1CCN(S(=O)(=O)c2cccc3cccnc23)CC1)N1CCN(C2CCCC2)CC1,-5,6,-7,-3,1.2,9
CCOc1ccc(C(C)(C)C)cc1S(=O)(=O)N1CC(C)OC(C)C1 (stereo not given),-6,4,-12,2,0.23,11
CCCCN1CC(O)=C(c2nc3ccccc3s2)C1=N,74*,-1,30,8,1.7,0
COc1ccc(-c2cnc(N)nc2-c2ccc(OC)cc2O)cc1,13,9,4,31*,-0.45,10
CCn1c(-c2ccc(N(C)C)cc2)nc2ccccc21,19,2,88*,-6,0.77,4
CCn1ccc(C(=O)Nc2ccc(Cl)cn2)n1,78*,3,59*,-2,0.37,5
Cc1cccc(S(=O)(=O)c2c(N)n(Cc3ccco3)c3nc4ccccc4nc23)c1,-15,1,-20,0,0.74,1
COc1ccc(CNc2ccc3c(c2)nc(C)n3C)cc1,79*,-4,38,-17,0.19,-4
CCOC(=O)CCn1nc(-c2ccc(Cl)cc2)cc1N,70*,2,41,4,-0.04,8
CCOc1ccc(CCNC(=O)C2CCCN(C(=O)N(C)C)C2)cc1OCC (stereo not given),-1,0,0,-1,-0.38,6
COC(=O)CCN1CCC(C(N)=O)CC1,-1,4,21,-2,-0.2,9
Cn1ncc2c(Nc3ccc4ccccc4c3)ncnc21,34,0,42,5,0.57,-4
c1ccc(CCc2nc(-c3ccccn3)no2)cc1,35,12,54*,3,-0.23,9
O=C1CCCN1CCC1CCN(C2CC(=O)N(c3ccc(Cl)cc3)C2=O)CC1 (stereo not given),4,9,-13,-7,-0.64,12
Cn1c(=O)n(CCOc2ccccc2Cl)c2ccccc21,71*,3,37,-1,0.18,7

# Screens deposited in PubChem BioAssay by several laboratories.
